Data as given in publication PMC3158287 (Nature chemical biology, 2011).

Key:
OSBP-Myc-His = target: T1, OSBP-Myc-His (Homo sapiens, UniProt P22059); assay: [3H]25-OHC charcoal-dextran binding assay, wild-type OSBP-Myc-His; conditions: read-out: Ki, OSBP-Myc-His; competition with 20 nM [3H]25-OHC; mean ± s.d.
T1 sequence (P22059 1-807): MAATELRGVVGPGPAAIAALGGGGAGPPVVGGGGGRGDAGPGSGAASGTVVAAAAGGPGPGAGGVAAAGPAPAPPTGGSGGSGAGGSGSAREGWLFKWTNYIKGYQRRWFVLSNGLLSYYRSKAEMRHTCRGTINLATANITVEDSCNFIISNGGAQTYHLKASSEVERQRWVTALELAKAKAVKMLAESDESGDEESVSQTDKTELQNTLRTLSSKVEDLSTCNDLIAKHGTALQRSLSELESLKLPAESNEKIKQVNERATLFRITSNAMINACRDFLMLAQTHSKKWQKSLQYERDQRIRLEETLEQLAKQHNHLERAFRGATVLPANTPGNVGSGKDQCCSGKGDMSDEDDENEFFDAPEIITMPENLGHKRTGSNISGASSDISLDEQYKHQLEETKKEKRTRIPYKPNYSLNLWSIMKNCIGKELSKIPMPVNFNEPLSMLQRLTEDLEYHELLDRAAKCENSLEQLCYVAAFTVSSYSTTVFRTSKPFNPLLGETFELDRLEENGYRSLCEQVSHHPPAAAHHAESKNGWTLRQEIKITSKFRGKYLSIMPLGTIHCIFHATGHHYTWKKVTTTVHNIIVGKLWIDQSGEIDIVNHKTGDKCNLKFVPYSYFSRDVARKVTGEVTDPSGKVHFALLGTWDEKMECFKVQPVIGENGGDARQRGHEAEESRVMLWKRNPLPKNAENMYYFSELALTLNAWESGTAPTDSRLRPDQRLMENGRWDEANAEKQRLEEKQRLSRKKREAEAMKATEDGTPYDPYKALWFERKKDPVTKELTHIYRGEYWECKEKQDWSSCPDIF

[1] = test system: ceramide labeling in HCT-116 cells; assay: Ceramide labeling, [3H]serine pulse labeling, HCT-116; type: cell-based, human; conditions: range of concentrations
[2] = test system: HeLa cells overexpressing ORP4L; assay: Overexpression-viability assay, ORP4L-Myc-His; type: cell-based, human; conditions: 48 h, versus lacZ
human cancer cell lines = conditions: cited from earlier work
OSBP [3] = target: T2, OSBP (Homo sapiens, UniProt P22059); assay: OSBP localization by immunofluorescence microscopy, HCT-116; type: cell-based; conditions: HCT-116 cells, 4 h; 5 μM schweinfurthin A, 10 nM OSW-1, 20 nM cephalostatin 1
T2 sequence (P22059 1-807): T1 sequence (P22059 1-807)
Summary of the method: (§1)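 Cells on coverslips were grown 72 h, then given test compound or vehicle (4 h for HCT-116). They were fixed 10 min in 3.7% formaldehyde/PBS and permeabilised 5 min in 0.5% Triton X-100. Blocking used Image-iT FX, then 1% BSA/PBS. Rabbit anti-OSBP (N-terminus) and mouse anti-p230 were applied overnight at 4 °C, then Alexa Fluor secondaries for 60 min with Hoechst 33258. Imaging was by confocal microscopy.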

OSBP [4] = target: T2, OSBP; assay: OSBP protein levels by western blotting; type: cell-based; conditions: HCT-116 cells
Summary of the method: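 HCT-116 cells were treated with test compound at 50 nM or 10 nM over a time course including 24 h. Some samples also received proteasome inhibitor MG-132 or lactacystin. OSBP was measured by western blotting with polyclonal rabbit anti-OSBP (N-terminus) antibody. Data are n = 3, compared with vehicle-treated cells by two-tailed Student's t-test.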

CERT = CERT protein amount in treated cells; type: cell-based, human; conditions: GI90 concentration, HCT-116 or A549 cells
OSBP [5] = target: T2, OSBP; assay: OSBP localization by immunofluorescence microscopy, A549; type: cell-based; conditions: A549 cells
Summary of the method: as §1

[6] = test system: HCT-116 p21^−/− cells stably transfected with shOSBP or shNT; assay: OSBP shRNA knockdown and dose-shift experiment; type: cell-based, human; conditions: 72 h
Summary of the method: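 HCT-116 p21−/− cells were stably transfected with OSBP-targeting or nontargeting shRNA in the pSIREN-RetroQ vector. […] Values are mean ± s.d. of 3–4 experiments, compared with shNT cells by two-tailed Student's t-test.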

Row | SMILES | Ki (OSBP-Myc-His) [nM] | Effect on ceramide labeling [1] | Desensitization factor by ORP4L overexpression (relative GI30) [2] | GI50 (half-maximal inhibitory concentration) (human cancer cell lines) | OSBP localization (OSBP [3]) | Reduction in OSBP protein levels (OSBP [4]; 10 nM, 24 h) | Amount of CERT protein (CERT) | OSBP localization (OSBP [5]) | Effect on OSBP levels (compound alone) (OSBP [4]; 25-OHC 10 μM) | Sensitization by OSBP shRNA knockdown (GI50 shift shOSBP vs shNT) [6]
1 | COc1ccc(C(=O)O[C@H]2[C@H](O[C@@H]3[C@@H](OC(C)=O)[C@H](O[C@H]4C[C@H]5[C@@H]6CC=C7C[C@@H](O)CC[C@]7(C)[C@H]6CC[C@]5(C)[C@@]4(O)[C@H](C)C(=O)CCC(C)C)OC[C@@H]3O)OC[C@@H](O)[C@@H]2O)cc1 [OSW-1] | 26 | no effect | 2–5 | nanomolar range | localize to a perinuclear position that did not localize with p230 | approximately 75% | not affected | dispersal or vesiculation of OSBP |  | 
2 | CC(C)=CCC/C(C)=C/Cc1c(O)cc(/C=C/c2cc(O)c3c(c2)C[C@@H]2C(C)(C)[C@H](O)[C@H](O)C[C@@]2(C)O3)cc1O [schweinfurthin A] |  |  | 2–5 | nanomolar range | accumulate at perinuclear positions with a large degree of co-localization with the trans-Golgi marker p230 |  |  |  | no effect | nine
